Bioassay records deposited in PubChem BioAssay by several laboratories.
Compounds with a hit are over-represented: about 8.2% of the library has one in this group of screens.
HePTP inhibitor – inhibitors of human HePTP phosphatase, primary screen, biochemical, absorbance, leukemia target; actives 0.64% (n = 110,000); AID 521, 2006; inhibition, % at 20 µM; recombinant HePTP phosphatase activity, OD absorbance; in the data active means inhibition above about 50%;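 further: plate controls were vehicle for no effect and reference inhibitor for full effect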
RORa activator – activators of orphan receptor RORA, primary screen, cell-based, luminescence; activation, % at 10 µM; CHO-K1 Gal4-RORA LBD luciferase reporter; percent increase over mock-subtracted basal signal; Nuclear receptor ROR-alpha (Homo sapiens), P35398; actives 1.5% (n = 65,000);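 active means activation above the mean of all tested compounds plus 3 SD, cut at about 49% in these data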;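 further: 0% = DMSO-treated RORA cells and 100% = added signal equal to DMSO minus mock-transfected cells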
SF-1 act – activators of human SF-1, primary screen, cell-based, CHO-K1, Gal4-SF-1 LBD, luciferase luminescence. activation, % at 10 µM. CHO-K1 Gal4-SF-1 LBD luciferase reporter; % increase over DMSO SF-1-specific signal. actives 1.9% (n = 65,000). AID 522, 2006. Steroidogenic factor 1 (Homo sapiens), Q13285;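 active means activation above the mean activation of all tested compounds plus 3 SD, cut at about 50% in these data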
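Material: CHO-K1 cells with Gal4–hSF-1 LBD chimera plus Gal4-driven luciferase / Input: 4,000 CHO-K1 cells per well / Incubation: compound exposure 20 h at 37 °C / Signal: luminescence read 15 min after SteadyLite luciferase reagent, after room-temperature equilibration / Read-out: percent activation versus DMSO / Benchmarks: DMSO negative control and −SF1 background wells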
M1 antagonist – antagonists of rat M1 muscarinic receptor; Muscarinic acetylcholine receptor M1 (Rattus norvegicus), P08482; CHO-M1 cells, Fluo-4 calcium, ACh EC80 antagonist mode; hits give low values; B-score at 10 µM; actives 3.4% (n = 64,000); AID 628, 2007;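 active means calcium fluorescence response, raw or row-and-column corrected B-score, differing from the plate sample mean either way at a set confidence level, mostly lower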
Target sequence (P08482 whole entry, looked up): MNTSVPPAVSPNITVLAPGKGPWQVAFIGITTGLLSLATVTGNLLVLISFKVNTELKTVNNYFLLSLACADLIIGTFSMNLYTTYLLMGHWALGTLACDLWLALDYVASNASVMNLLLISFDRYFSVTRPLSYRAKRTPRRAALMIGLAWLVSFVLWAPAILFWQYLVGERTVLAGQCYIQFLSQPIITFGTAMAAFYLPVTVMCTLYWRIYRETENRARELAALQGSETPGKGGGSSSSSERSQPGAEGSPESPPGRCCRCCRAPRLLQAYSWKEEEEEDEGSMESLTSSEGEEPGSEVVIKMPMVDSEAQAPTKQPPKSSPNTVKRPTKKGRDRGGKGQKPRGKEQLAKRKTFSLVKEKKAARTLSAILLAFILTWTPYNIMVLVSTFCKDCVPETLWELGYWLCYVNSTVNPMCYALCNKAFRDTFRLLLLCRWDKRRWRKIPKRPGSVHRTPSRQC
M1 agonist – M1 muscarinic receptor agonists, primary screen, CHO-M1 cells, Fluo-4 calcium, agonist mode. Muscarinic acetylcholine receptor M1. B-score at 10 µM. Fluo-4 calcium fluorescence; hits give high values. AID 626, 2007. actives 3% (n = 64,000);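 active means fluorescence rise, raw or as B-score row- and column-corrected plate score, outside the 99.7% band of its plate's samples, either direction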
D1 mod – D1 CRE-luciferase signal change, two-sided – cell-based, HEK293 D1, dopamine EC30, D1 allosteric modulator project, primary screen; D(1A) dopamine receptor (Homo sapiens), P21728; dopamine EC30 potentiation; actives deviate in either direction; B-score at 10 µM; actives 5.9% (n = 58,000);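 active means luminescence count or its row- and column-corrected plate score outside the 99.7% band of the plate's sample wells, on either side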
D1 mod confirm – D1 receptor positive allosteric modulators, retest, confirmation, cell-based, HEK293 D1, CRE-luciferase, duplicate; shares compounds with D1 mod; dopamine EC30 potentiation; hits give high values; luminescence at 10 µM; actives 88% (n = 2,200);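 active means luminescence in either of two replicates above the same-plate mean plus 3 SD of the low-dose dopamine control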
D1 ag no DA – D1 receptor agonism without dopamine, confirmation, mechanism study for D1 allosteric modulator project, cell-based, HEK293 D1, CRE-luciferase, secondary assay 1. shares compounds with D1 mod. luminescence, no dopamine; hits give high values. luminescence at 10 µM. actives 0.8% (n = 1,900). AID 646, 2007; in the data active means luminescence above about 3900
Isoprot counter – alters isoproterenol CRE-luciferase response in HEK293 cells | shares compounds with D1 mod | HEK293 D1 CRE-luciferase, isoproterenol EC30 counter-screen | calls only at 10 µM | actives 63% (n = 2,200);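 active means luminescence in either replicate above plate mean of wells with a partly effective reference agonist dose plus 3 SD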;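 further: isoproterenol raises cAMP through native beta-adrenoceptor Gs so signal bypasses D1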
The depositor's hits bear a star; i = inactive; nt = no result shown; + = active, no number.

SMILES	HePTP inhibitor	RORa activator	SF-1 act	M1 antagonist	M1 agonist	D1 mod	D1 mod confirm	D1 ag no DA	Isoprot counter
O=C(O)c1cc(-c2cccnc2)nn1-c1ccccn1	5	-12	-12	0.042	-0.049	nt	nt	nt	nt
Cc1cc(C)n(-c2nncc(-c3ccccc3)n2)n1	12	8	10	nt	nt	-0.018	nt	nt	nt
C=CCn1c(N)c(C(=O)OC(C)CC)c2nc3ccccc3nc21 (stereo not drawn)	0	-15	-5	0.39	0.57	7.5*	14864*	1544	+
CCCCN(C)C(=O)c1coc(=O)c2ccccc12	0	-16	0	0.0044	-0.23	3.1*	5824	nt	i
Cc1nn(-c2ccccc2)cc1/C=N/O	10	-2	6	-0.26	0.89	4.3*	7640*	nt	i
Cn1c(=O)n(CCOc2ccc(F)cc2)c2ccccc21	4	nt	nt	nt	nt	nt	nt	nt	nt
Cc1cc(Br)c2c(c1)=C(c1sc(N3CCCCCC3)nc1O)C(=O)N=2	10	34	50*	1.8	1.1	6*	18480*	1764	i
COC(=O)c1ccc(CSc2ncnc3c2oc2ccccc23)o1	-4	-8	-2	-0.077	0.56	-0.52	nt	nt	nt
COc1ccc(CCNC(=O)C2CC(=O)N(c3ccccc3)C2)cc1OC (stereo not drawn)	-1	2	7	-0.045	-0.27	2.9*	5376	1464	i
CCOC(=O)c1[nH]c(C)c(C(=O)OCC(=O)N2CCCCC2C)c1C (stereo not drawn)	10	-3	4	-0.11	-0.57	-0.088	nt	nt	nt
COC(=O)C(C(=O)OC)=C(/C=C/C=C/N(C)C)N(C)C	-4	-10	-5	-0.97	-0.86	0.043	nt	nt	nt
COC(=O)c1nc(N)sc1-c1ccccc1	-15	-6	-16	0.064	0.17	11*	21800*	1648	+
CCOC(=O)N1CCN(Cc2nc(N)nc(Nc3ccc(Oc4ccccc4)cc3)n2)CC1	4	10	-25	nt	nt	3.5*	12388*	1648	+
O=C(CCNS(=O)(=O)c1cccs1)N1CCc2ccccc2C1	-3	45	41	0.032	0.7	3.4*	4796	nt	+
COc1ccccc1NC(=O)c1ccc2c(c1)C(=O)N(c1ccccc1C)C2=O	2	nt	nt	nt	nt	nt	nt	nt	nt
Cc1cc(C)cc(Nc2ncc3c(n2)CC(c2ccco2)CC3=O)c1 (stereo not drawn)	13	-14	-11	0.47	0.31	4.7*	7924*	1512	+
c1ccc(-c2csc3nnc(SCc4ccc5c(c4)OCO5)n23)cc1	-2	4	-5	1.4	0.7	6.8*	16212*	2144	+
CCOC(=O)c1c(NC(=O)CSc2nnnn2CC)sc(C)c1C	-6	6	30	1.2	-0.034	3.9*	13084*	1736	+
O=c1oc2ccccc2c2nccnc12	7	0	-16	0.77	0.16	-0.26	nt	nt	nt
Cc1noc(C)c1COC(=O)CCCOc1ccc(Cl)cc1Cl	2	-4	0	-0.57	0.083	nt	nt	nt	nt
O=C(CCCn1c(=O)c2ccccc2n(Cc2ccccc2)c1=O)NCc1ccco1	0	2	18	0.089	-0.066	3*	8576*	1680	+
N#Cc1c2n(c3c(=O)n(Cc4ccccc4Cl)cnc13)CCCCC2	-2	-25	-10	-0.25	-0.093	8.6*	11076*	1496	+
Cn1cccc1Cc1nnc(SCC(=O)NC2CCCCC2)n1CCc1ccccc1	-6	-8	-6	0.39	0.37	1.5*	5188	1520	i
CCOc1ccc(-c2nnc(-c3ccncc3)o2)cc1	3	36	39	-0.72	0.15	-0.99	nt	nt	nt
Cc1ccc(S(=O)(=O)NCCC(=O)NCc2ccccc2)cc1	-6	5	3	-0.42	-1	0.25	nt	nt	nt
SMILES	HePTP inhibitor	RORa activator	SF-1 act	M1 antagonist	M1 agonist	D1 mod	D1 mod confirm	D1 ag no DA	Isoprot counter
COC(=O)Nc1sccc1C(=O)Nc1sccc1C(=O)OC	-1	-11	3	0.92	-0.065	nt	nt	nt	nt
CCCSc1nnc2n(-c3ccccc3OC)c(=O)c3c4c(sc3n12)CCC4	9	-20	-10	-1.1	1	nt	nt	nt	nt
c1ccc(CSc2nncn2-c2ccccn2)cc1	10	-4	0	-1.7	-0.68	7.9*	12884*	1752	+
COc1ccc(-c2ccc(SCC(=O)N3CCCC3)nn2)cc1OC	5	-9	7	0.068	0.27	14*	25344*	1728	+
O=C(Nc1ccc(S(=O)(=O)N2CCOCC2)cc1)c1ccc(Cl)cc1	-7	9	-1	-0.55	-0.43	-1.4	nt	nt	nt
Cc1ccc(C)c(N2CCN(S(=O)(=O)c3ccc4c(c3)CCC(=O)N4)CC2)c1	3	-2	-7	1.3	2	0.16	nt	nt	nt
CCOc1cc(C2CC(=O)Nc3cc(C)c(C)cc32)ccc1O (stereo not drawn)	-5	14	-19	0.017	-0.61	21*	17484*	nt	+
COc1ccccc1NC(=O)CN1CCC(n2nnc3cc(F)ccc32)CC1	7	0	6	0.0082	-0.95	-2.5	nt	nt	nt
O=C(Nc1ccc(F)cc1)Nc1cccc2cccnc12	4	nt	nt	nt	nt	nt	nt	nt	nt
COc1ccc(OC)c(C2=NOC(C(=O)NCc3ccccn3)C2)c1 (stereo not drawn)	6	-7	-4	0.62	0.25	1.3	nt	nt	nt
CCOc1ccc(-c2noc(-c3cccnc3)n2)cc1OC	8	57*	14	-0.61	0.46	4.3*	10956*	1728	i
COC(=O)/C(=C1/Oc2cc3c(cc2S1)OCO3)C(F)(F)F	-7	0	36	-0.49	0.066	3.4*	11868*	1480	i
C=CCc1ccccc1OCCOc1ccc(/C=N/n2cnnc2)cc1OC	-1	nt	nt	nt	nt	nt	nt	nt	nt
